Assay [1] in a line: Her2 expression decrease, cell viability multiplex – SKBR3 breast tumor cells, AlphaScreen, ATP viability, primary screen (AID 461;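 active = Her2 level under about 52% in both replicate screens, with viability over 70% of control, limit read from the data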;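 for Her2 level: lower value means less Her2 protein in the cells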;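 for viability: percent of carrier control wells set as 100% viability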). The following applies: SKBR3 Her2 protein level, 18-24 h, measured here: SKBR3 viability, ATP luminescence, at 10 µM. (In Alpha technology, singlet oxygen from a donor bead excites a nearby acceptor bead.)
In assay [2] the target is Receptor tyrosine-protein kinase erbB-2 (Homo sapiens) (UniProt P04626). Described as above. The following applies: 18-24 h, at 10 µM, stronger effect = lower value.
Chain of Receptor tyrosine-protein kinase erbB-2 (Homo sapiens) (P04626 whole entry, looked up): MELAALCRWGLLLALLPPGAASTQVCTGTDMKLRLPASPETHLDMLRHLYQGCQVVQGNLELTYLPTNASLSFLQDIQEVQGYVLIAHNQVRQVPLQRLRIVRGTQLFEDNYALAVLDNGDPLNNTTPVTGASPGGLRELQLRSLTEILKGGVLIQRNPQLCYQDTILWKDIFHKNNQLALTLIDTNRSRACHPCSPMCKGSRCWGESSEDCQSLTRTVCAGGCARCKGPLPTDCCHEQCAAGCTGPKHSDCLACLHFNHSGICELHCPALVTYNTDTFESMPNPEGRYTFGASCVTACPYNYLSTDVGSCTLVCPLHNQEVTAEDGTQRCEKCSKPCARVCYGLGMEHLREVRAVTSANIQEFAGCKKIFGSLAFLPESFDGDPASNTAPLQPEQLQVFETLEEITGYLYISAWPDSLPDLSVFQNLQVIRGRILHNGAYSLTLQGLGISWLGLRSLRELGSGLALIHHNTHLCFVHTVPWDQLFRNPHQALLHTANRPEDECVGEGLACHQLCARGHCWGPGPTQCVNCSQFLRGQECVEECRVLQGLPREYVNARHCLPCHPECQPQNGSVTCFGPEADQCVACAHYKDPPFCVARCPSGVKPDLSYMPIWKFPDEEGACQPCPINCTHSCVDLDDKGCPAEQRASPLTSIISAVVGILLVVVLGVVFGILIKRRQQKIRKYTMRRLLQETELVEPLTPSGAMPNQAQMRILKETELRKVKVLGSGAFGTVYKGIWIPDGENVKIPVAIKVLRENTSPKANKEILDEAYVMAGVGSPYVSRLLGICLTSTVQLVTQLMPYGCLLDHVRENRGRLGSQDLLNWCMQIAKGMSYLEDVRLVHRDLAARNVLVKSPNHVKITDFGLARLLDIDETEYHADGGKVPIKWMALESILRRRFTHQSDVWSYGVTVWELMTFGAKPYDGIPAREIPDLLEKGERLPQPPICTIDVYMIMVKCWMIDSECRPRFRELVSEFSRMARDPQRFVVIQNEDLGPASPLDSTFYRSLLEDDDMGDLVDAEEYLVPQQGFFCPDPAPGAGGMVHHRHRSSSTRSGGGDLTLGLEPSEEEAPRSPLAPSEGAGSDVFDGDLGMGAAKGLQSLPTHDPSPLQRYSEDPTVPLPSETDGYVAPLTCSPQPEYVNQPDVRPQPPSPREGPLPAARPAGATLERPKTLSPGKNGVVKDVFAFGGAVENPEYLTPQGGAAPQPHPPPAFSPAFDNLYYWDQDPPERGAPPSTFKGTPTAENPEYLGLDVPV
A short description of assay [3]: reduced viability of SK-BR-3 breast cancer cells – cell-based, 24 h, human, pilot screen (AID 572;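 active = viability at or below 10% of carrier control in both of two separate runs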;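 note: compound exposure lasted between 18 and 24 h rather than exactly 24 h; 100% = carrier-treated control wells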). As to conditions: SK-BR-3 viability, CellTiter-Glo luminescence, at 10 µM, stronger effect = lower value. On the technique in general: ATP-based viability assays read luminescence as a measure of living cells.
Assay [4] can be described thus: HUVEC growth inhibition – cell-based, human, primary screen (AID 575).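 Note: 100% = median of untreated cell wells with 0.1% DMSO on each plate.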 The following applies: HUVEC proliferation, CellTiter-Glo luminescence, 72 h; at 10 µM; stronger effect = lower value. The essentials: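 System: primary human umbilical vein endothelial cells; Quantity: 1250 endothelial cells in each well; Buffer or medium: supplemented EBM, 2% fetal bovine serum; Doses: one dose, 10 µM final, 0.1% DMSO; Incubation: 72 h compound incubation; Technique: ATP-based CellTiter-Glo luminescent read; Evaluation: percent of median DMSO-control luminescence; Controls: vehicle and MePR control wells.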

Assay [5] is described as follows: H69AR cell proliferation blockers – human, duplicate replicates, primary screen (AID 580;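 active = viability at or under a set limit in both replicates, limit being median viability minus 3 SD, cut at about 48% in these data, passing the limit was not always enough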;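 note: 100% = mean luminescence of untreated wells and 0% = no signal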). The following applies: H69AR lung tumor cells viability, ATP luminescence, 72 h; at 10 µM; stronger effect = lower value.
Assay [6] in a line: MRP1 drug-resistance reversers in H69AR cells – cell-based, doxorubicin co-treatment, pilot screen (AID 601;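 active = viability loss from added drug above about 55%, and viability with drug at most 40%, in both replicates, limit read from the data, passing the limit was not always enough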). The following applies: CellTiter-Glo, 72 h, at 10 µM; for differential viability (reversal): stronger effect = higher value.
Assay [7] can be described thus: yeast transport mutant growth inhibition pilot in 384-well plates, post-Golgi transport modulator project (AID 636; in the data active = inhibition above about 31%). As to conditions: absorbance 615 nm, about 18 h, stronger effect = higher value.
Assay [8] can be described thus: growth suppression of yeast trafficking mutant, preliminary HTS, modulators of trafficking downstream of Golgi apparatus project, 1536-format plate, OD 615 nm (AID 637; in the data active = inhibition above about 30%). As to conditions: yeast transport mutant growth, absorbance 615 nm, 18 h; stronger effect = higher value.
Setting [9] is: H69AR cells + 2 uM doxorubicin, measured here: viability with 2 uM doxorubicin, stronger effect = lower value.
The mark [10] stands for this setting: H69AR cells, compound alone cytotoxicity.

The source made the active and inactive calls.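 Rule for the calls, unless noted: active = viability at or below 30% in both replicate assays; inconclusive = viability at or below 30% in just one of the two assays; inactive = the rest.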

With `COCCn1nnnc1C(C(C)C)N1CCN(C(=O)c2ccco2)CC1` (stereo not given), the viability (commonly a read-out of living cells in per cent, often relative to untreated cells) in assay [1] was 92.5%; in assay [3] it was 92.5% (inactive); in assay [4] it was 99.2% (inactive); in assay [5], 96.7% (inactive); in assay [6] (setting [9]) it was 98.2%; in assay [6] (setting [10]), 96.7%. In assay [2], the Her2 level was 112% (inactive). Besides, the differential viability (reversal) in assay [6] (H69AR cells + 2 uM doxorubicin) is -1.47% (inactive). Further, the inhibition – broadly, the drop in the measured response relative to a control, in per cent – in assay [7] is 3.77% (inactive); in assay [8] it was 15.6% (inactive).
In the case of `COC(=O)c1nn(-c2ccc(-c3ccccc3)cc2)cc1O`, the viability in assay [1] was 94%; in assay [3], 94% (inactive); in assay [4] it was 92.6% (inactive); in assay [5], 89.2% (inactive); in assay [6] (setting [9]), 85.1%; in assay [6] (setting [10]), 89.2%. Further, in assay [2], the Her2 level is 97% (inactive). Also, the differential viability (reversal) in assay [6] (H69AR cells + 2 uM doxorubicin) was 4.12% (inactive). Further, the inhibition is -4.27% (inactive) in assay [7] and -8.06% (inactive) in assay [8].
Turning to `O=C(O)C1C2CCC(O2)C1C(=O)NCCC1=CCCCC1` (stereo not given), the viability was 78.5% in assay [1]; 78.5% (inactive) in assay [3]; 34.2% (inactive) in assay [4]; 57.8% (inactive) in assay [5]; 66.8% in assay [6] (setting [9]); 57.8% in assay [6] (setting [10]). In addition, in assay [2], the Her2 level is 118% (inactive). In addition, in assay [6] (H69AR cells + 2 uM doxorubicin), the differential viability (reversal) is -9.07% (inactive). For the same compound, the results for the inhibition in assay [7] and in assay [8] were 0% (inactive) and 0.5% (inactive), respectively.
On to `COc1ccccc1Nc1ccc(C(=O)NC2CCCCC2)cn1`, for which the viability in assay [1] is 100%; in assay [3] it was 100% (inactive); in assay [4] it was 106% (inactive); in assay [5] it was 93.2% (inactive); in assay [6] (setting [9]), 81.2%; in assay [6] (setting [10]) it was 93.2%. In assay [2], the Her2 level is 96% (inactive). For the same compound, in assay [6] (H69AR cells + 2 uM doxorubicin), the differential viability (reversal) was 12% (inactive). Moreover, the inhibition was -3.92% (inactive) in assay [7] and -3.11% (inactive) in assay [8].
For `CC1(C)CC(=O)C(C=Nc2ccc3c(c2)OCO3)=C(O)C1`, the viability in assay [1] is 114%; in assay [3] it was 114% (inactive); in assay [4] it was 79.2% (inactive); in assay [5], 75.5% (inactive); in assay [6] (setting [9]), 103%; in assay [6] (setting [10]), 75.5%. Also, the Her2 level in assay [2] is 113% (inactive). In assay [6] (H69AR cells + 2 uM doxorubicin), the differential viability (reversal) was -27.7% (inactive). Besides, the inhibition in assay [7] was 0% (inactive); in assay [8], -4.33% (inactive).
As for `O=c1c2[nH]c3ccccc3c2ncn1CCCn1ccnc1`, the viability is 92% in assay [1]; 92% (inactive) in assay [3]; 93.7% (inactive) in assay [4]; 96.8% (inactive) in assay [5]; 95.7% in assay [6] (setting [9]); 96.8% in assay [6] (setting [10]). Besides, in assay [2], the Her2 level is 77.5% (inactive). For the same compound, the differential viability (reversal) in assay [6] (H69AR cells + 2 uM doxorubicin) is 1.08% (inactive). Moreover, the inhibition in assay [7] was -3.77% (inactive); in assay [8] it was -0.83% (inactive).
Turning to `CCOC(=O)C1=C(C)OC(N)=C(C#N)C1c1ccoc1` (stereo not given), the viability in assay [1] is 111%; in assay [3] it was 111% (inactive); in assay [4] it was 88.1% (inactive); in assay [5] it was 95.3% (inactive); in assay [6] (setting [9]), 84%; in assay [6] (setting [10]), 95.3%. In addition, the Her2 level in assay [2] is 107% (inactive). Besides, the differential viability (reversal) in assay [6] (H69AR cells + 2 uM doxorubicin) was 11.2% (inactive). In addition, the inhibition in assay [7] was 1.04% (inactive); in assay [8], -4.17% (inactive).
Regarding `COc1ccc(C2c3sc(=O)[nH]c3SC3C4CCC(C4)C23)cc1` (stereo not given), the viability was 99.5% in assay [1]; 99.5% (inactive) in assay [3]; 80.1% (inactive) in assay [4]; 89.7% (inactive) in assay [5]; 87.7% in assay [6] (setting [9]); 89.7% in assay [6] (setting [10]). The Her2 level in assay [2] is 94.5% (inactive). Moreover, the differential viability (reversal) in assay [6] (H69AR cells + 2 uM doxorubicin) is 1.93% (inactive). Besides, the inhibition in assay [7] was 6.4% (inactive); in assay [8] it was 5.97% (inactive).
Take `O=C(CNS(=O)(=O)c1ccc(Br)s1)N1CCCC1`: the viability in assay [1] is 118%; in assay [3], 118% (inactive); in assay [4], 98.7% (inactive); in assay [5], 99.9% (inactive); in assay [6] (setting [9]), 90.1%; in assay [6] (setting [10]), 99.9%. Moreover, the Her2 level in assay [2] is 115% (inactive). For the same compound, in assay [6] (H69AR cells + 2 uM doxorubicin), the differential viability (reversal) is 9.79% (inactive). Further, the inhibition in assay [7] was -2.11% (inactive); in assay [8], 6.89% (inactive).
For the compound `Cc1ccc(C2Nc3ccccc3-c3nc4ccccc4n32)o1` (stereo not given), the viability in assay [1] was 97%; in assay [3], 97% (inactive); in assay [4] it was 54.4% (inactive); in assay [5], 38.3% (active); in assay [6] (setting [9]), 56.4%; in assay [6] (setting [10]), 38.3%. Also, the Her2 level in assay [2] was 89.5% (inactive). Besides, the differential viability (reversal) in assay [6] (H69AR cells + 2 uM doxorubicin) was -18.1% (inactive). The inhibition is -1.37% (inactive) in assay [7] and 4.44% (inactive) in assay [8].
On to `O=C(c1cnsn1)N1CCN(c2ccccn2)CC1`, for which the viability in assay [1] was 122%; in assay [3], 122% (inactive); in assay [4], 100% (inactive); in assay [5] it was 102% (inactive); in assay [6] (setting [9]), 91.7%; in assay [6] (setting [10]), 102%. Besides, the Her2 level in assay [2] is 75% (inactive). The differential viability (reversal) in assay [6] (H69AR cells + 2 uM doxorubicin) was 10.7% (inactive). The inhibition in assay [7] is -0.66% (inactive); in assay [8] it was -5.87% (inactive).
With `CN1CC[n+]2cnc3ccccc3c21`, the viability in assay [1] is 100%; in assay [3], 100% (inactive); in assay [4], 108% (inactive); in assay [5], 97.3% (inactive); in assay [6] (setting [9]), 89.1%; in assay [6] (setting [10]), 97.3%. In assay [2], the Her2 level is 92% (inactive). For the same compound, the differential viability (reversal) in assay [6] (H69AR cells + 2 uM doxorubicin) is 8.2% (inactive). For the same compound, the inhibition is -2.24% (inactive) in assay [7] and 6.23% (inactive) in assay [8].
In the case of `COc1ccc(C(C(C(=O)c2ccco2)N2CCOCC2)N2CCOCC2)cc1` (stereo not given), the viability in assay [1] was 97%; in assay [3], 97% (inactive); in assay [4] it was 85.6% (inactive); in assay [5], 87.3% (inactive); in assay [6] (setting [9]), 91.4%; in assay [6] (setting [10]), 87.3%. For the same compound, in assay [2], the Her2 level was 95% (inactive). Also, in assay [6] (H69AR cells + 2 uM doxorubicin), the differential viability (reversal) was -4.03% (inactive). Besides, the inhibition in assay [7] is -6.53% (inactive); in assay [8] it was -10.6% (inactive).
As for `CC(C)(C)c1ccc(C(=O)Nc2cnccn2)cc1`, the viability in assay [1] is 79.5%; in assay [3] it was 79.5% (inactive); in assay [4], 98.1% (inactive); in assay [5], 100% (inactive); in assay [6] (setting [9]), 81.5%; in assay [6] (setting [10]), 100%. Further, the Her2 level in assay [2] is 114% (inactive). Further, the differential viability (reversal) in assay [6] (H69AR cells + 2 uM doxorubicin) was 18.8% (inactive). Besides, the inhibition in assay [7] was -4.87% (inactive); in assay [8], 0.67% (inactive).
With `CCSc1nc(C)nc2c1oc1ccccc12`, the viability is 78.5% in assay [1]; 78.5% (inactive) in assay [3]; 92.6% (inactive) in assay [4]; 97.7% (inactive) in assay [5]; 87.7% in assay [6] (setting [9]); 97.7% in assay [6] (setting [10]). Further, in assay [2], the Her2 level was 82% (inactive). In addition, the differential viability (reversal) in assay [6] (H69AR cells + 2 uM doxorubicin) is 10% (inactive). Also, the figures for the inhibition in assay [7] and in assay [8] were -4.67% (inactive) and -5.74% (inactive), respectively.
In the case of `COc1ccc(C)cc1NC(=O)c1nc2nc(C)cc(C)n2n1`, the viability in assay [1] was 86%; in assay [3] it was 86% (inactive); in assay [4] it was 73% (inactive); in assay [5], 85.1% (inactive); in assay [6] (setting [9]) it was 86.6%; in assay [6] (setting [10]), 85.1%. For the same compound, the Her2 level in assay [2] was 76% (inactive). In addition, the differential viability (reversal) in assay [6] (H69AR cells + 2 uM doxorubicin) was -1.54% (inactive). Besides, the inhibition is -6.13% (inactive) in assay [7] and -1.11% (inactive) in assay [8].

For the origin of these results see PubChem BioAssay.
